Rows were chosen to be rich in hits. Some 4.4% of all compounds tested hit in one or more screens of this group.
HSF-1 act = HSF-1 activators, primary screen, NIH3T3-HGL cells, MG132 stress, luminescence, single point; NIH3T3-HGL HSF-1 luciferase reporter, 8 h; 100% = twice DMSO control signal; activation, % at 9 µM; actives 1.7% (n = 300,000); AID 504408, 2011;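 active = mean replicate activation of at least 50% with a set share of replicates each reaching 50%; inconclusive = only one of those two conditions met; inactive = mean below 50% and too few replicates reaching it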;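 also: 0% = median of the neutral control wells and 100% = twice that signal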
Calb FLC = C. albicans growth inhibition with fluconazole, primary screen, CaCi-2 strain, Alamar Blue fluorescence. C. albicans CaCi-2 + fluconazole, 48 h. actives 0.57% (n = 300,000). AID 1979, 2009. growth inhibition, % (test concentration not listed);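 active = growth inhibition above about 58% in most replicates, limit read from the data, passing the limit was not always enough; inconclusive = exactly half the replicates above a set limit; inactive = most replicates below a set limit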;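 also: all wells also contain fluconazole at 8 µg/ml as a sub-toxic cotreatment; 0% = median of DMSO wells and 100% = median of geldanamycin control wells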
HSF1 inh = HSF1 inhibitors in luciferase reporter cells, primary screen, cell-based, NIH3T3, luminescence. NIH3T3-HGL HSE-luciferase, MG132-induced, luminescence 8 h; stronger effect = lower value. activity change, negative = inhibition, % at 7.5 µM (by protocol). actives 0.77% (n = 300,000);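 active = more than half of replicate wells show activity change below -50%, luminescence cut by over half; inconclusive = some wells, but at most half, below -50%; inactive = no replicate well below -50%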;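 also: luciferase reports HSF-1 transcriptional activity via heat shock element; 0% = median of DMSO wells and -100% = zero luminescence signal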
T cruzi repl = inhibitors of intracellular T. cruzi growth, primary screen, luminescence, NIH3T3 host cells; T. cruzi beta-gal in NIH3T3, 90 h; inhibition, % (test concentration not listed); actives 1.4% (n = 300,000);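 active = mean inhibition across valid replicates above about 55%, limit read from the data; inconclusive = mean below that limit but half or more replicates reach it; inactive = mean below it, under half of replicates reach it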;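 also: signal also drops with host cell toxicity which is not excluded here; 0% = plate median of DMSO wells and 100% = zero luminescence signal; higher percent means less beta-gal luminescence so fewer parasites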
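System: NIH/3T3 fibroblasts plus reporter T. cruzi. Medium: DMEM plus 2% FBS. Probe or stimulus: 5000 reporter trypomastigotes per well. Compound: single 50 nL compound addition per well in DMSO. Incubation: co-culture of at least 90 h after 3 h attachment. Detection: GalScreen β-gal luminescence, detergent lysis, 60 min. Evaluation: parasite load inhibition, %.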
HIF act = HIF pathway transcriptional activators, primary screen, cell-based, U2OS HRE-luciferase, luminescence | actives 0.32% (n = 300,000) | AID 1910, 2009 | U2OS HRE-luciferase reporter; normalized: DMSO 0%, desferrioxamine 100% | activation, % at 7.5 µM (by protocol);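 active = mean activation of at least 10% of the iron chelator positive control signal, with at least half of replicates also reaching 10%; inconclusive = mean and replicate majority disagree about reaching 10%; inactive = mean and most replicates under 10%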
The depositor's hits bear a star; ? = inconclusive; . = not tested or not shown.

SMILES	HSF-1 act	Calb FLC	HSF1 inh	T cruzi repl	HIF act
CCCCCCCN(C(=O)CCl)c1cccc(C)c1	-93.5	-13.4	-92.7*	23.8	-0.3
CCOc1cc(/C=C2\SC(=Nc3ccccc3)N(c3ccccc3)C2=O)ccc1OCC(=O)O	25.6	44.7	6.0	10.3	-0.2
c1ccc(COc2ccc3nocc3c2)cc1	15.4	11.5	23.9	-2.7	4.8
CN1CCC(OC(=O)c2ccc(Br)cc2)CC1	-6.4	-21.4	-8.7	62.4*	0.3
CCCSc1nnc(Sc2nnnn2-c2ccccc2)s1	123.0*	17.7	109.3	54.8*	1.1
Cc1nn(Cc2cccc(C(=O)Nc3ccn(Cc4c(F)c(F)cc(F)c4F)n3)c2)c(C)c1[N+](=O)[O-]	18.3	-10.4	10.9	68.0*	-0.6
COc1cc(-c2nc3ccccn3c2NCc2ccccc2)ccc1SC1CCCCC1	16.9	28.6	7.5	61.3*	-7.6
CCOC(=O)c1cnc2ccc(OCC)cc2c1N1CCN(C)CC1	-12.9	9.6	7.5	18.9	0.0
Nc1c(C(=O)Nc2ccccc2)c2nc3ccccc3nc2n1-c1ccc(O)cc1	5.3	14.9	3.9	58.6*	0.1
O=[N+]([O-])c1cccnc1S(=O)(=O)c1ccccc1	?	91.7*	40.1	68.2*	0.4
O=C(Cn1ncc(Cl)c(Cl)c1=O)N1CCc2ccccc21	28.7	-4.8	-5.3	82.0*	-6.5
COc1cccc(NC(=O)NCCC2=CCCCC2)c1	45.8	-25.4	19.2	-1.2	2.3
COc1ccccc1N1CCN(Cc2ccc(O)c3ncccc23)CC1	15.7	-6.3	-5.2	45.7	26.9*
Cc1ccccc1Cn1nc(C)c(NC(=O)C2c3ccccc3Oc3ccccc32)c1C	69.8*	11.9	53.4	4.4	0.0
COc1ccc(/C=C/C(=O)NC(=S)NNC(=O)c2cnccn2)cc1	12.3	2.7	12.6	64.6*	-0.1
CC(=O)c1c(C)[nH]c(C(=O)OCC(=O)NCCC2=CCCCC2)c1C	-5.1	4.5	-5.1	-15.7	1.1
O=C(O)CCC(=O)NNc1nc2ccccc2nc1-c1ccccc1	2.1	-9.3	1.8	3.0	0.0
O=C(CCNS(=O)(=O)c1ccc(Br)s1)Nc1ccc(Cl)cc1	8.9	35.5	6.9	58.1*	0.1
CCOc1cccc(C2/C(=C(/O)c3ccc4c(c3)CC(C)O4)C(=O)C(=O)N2Cc2cccnc2)c1 (stereo unspecified)	5.2	1.0	4.4	21.5	-0.1
Cc1cccc(OCCn2ccnc2)c1	-21.8	2.8	-6.0	0.2	-1.8
COc1cccc(CC(=O)N[C@@H](CCSC)c2nc3ccccc3[nH]2)c1	-65.5	7.7	-53.7*	-0.9	-0.4
Cc1ccc(N(CC(=O)NCc2ccc(F)cc2)C(=O)c2csnn2)c(C)c1	0.4	-4.9	-4.9	-7.2	-0.7
Cc1ccc(C)c(NS(=O)(=O)c2cc(C(=O)Nc3ccccc3-c3ccccc3)ccc2C)c1	9.7	2.1	7.7	25.5	-0.3
Cc1cc(C)c(C#N)c(Sc2nnnn2-c2ccccc2)n1	2.1	4.1	9.8	-9.6	-0.1
Cc1nc(C(=O)NNC(=O)c2cccc(Cl)c2)c(C(F)(F)F)o1	-76.9	-4.9	-71.4*	-14.3	0.1
SMILES	HSF-1 act	Calb FLC	HSF1 inh	T cruzi repl	HIF act
Cc1ccccc1-c1nc2cc(NC(=O)C3CC3)ccc2o1	90.9*	-3.3	58.8	-12.5	3.5
Cc1sc(NC(=O)c2ccco2)c(CN2CCN(c3ccc(F)cc3)CC2)c1C	86.9*	-6.7	32.8	20.7	0.8
CCCCNc1nc(Nc2ccc(C)c(Cl)c2)c2cnn(C)c2n1	65.0*	1.8	13.7	33.0	-11.1
CCOC(=O)/C(C#N)=C/C=C1\C=Cc2ccccc2N1CC	14.9	4.9	5.6	30.1	17.8*
COc1ccc(CNC(=O)C(C)N(Cc2ccccc2OC)C(=O)c2snc(C(N)=O)c2N)cc1 (stereo unspecified)	3.7	-0.1	3.5	7.7	-1.1
COc1cc(/C=C/C(=O)Oc2coc(CSc3ncccn3)cc2=O)cc(OC)c1OC	-2.2	-19.2	0.4	4.3	-0.3
COc1ccc(Cn2c(C3CC3)nc3ccc(NC(C)=O)cc3c2=O)cc1	50.6*	29.2	28.8	14.7	7.0
CC(C)(C)n1nnnc1SCC(=O)Nc1nn(-c2ccccc2)nc1C(N)=O	.	1.8	.	.	.
COc1ccc(C(=O)N/N=C/c2ccccc2C(=O)O)cc1OC	-6.8	17.4	-6.8	-7.6	0.0
O=C(CCC(=O)c1ccc(Br)cc1)Nc1cccnc1	-88.3	-4.8	-85.0*	-8.7	0.0
O=C(NNC(=S)NC(=O)c1ccccc1Cl)c1cccc([N+](=O)[O-])c1	-7.2	-11.4	0.4	-3.1	0.3
CN(C(=O)c1ccccc1)c1nc2ccccc2s1	65.0*	-16.9	29.0	-15.1	1.5
COC(=O)c1cn(CC(=O)NC2CCCCC2)c2ccccc12	-0.4	100.0*	4.6	-2.3	-0.3
Fc1ccc(C(CCCn2nnc(-c3cccnc3)n2)c2ccc(F)cc2)cc1	23.0	24.4	9.1	62.1*	0.6
CCCc1nc2ccc(NC(=O)c3cccs3)cc2c(=O)n1Cc1ccccc1Cl	61.3*	1.0	19.3	39.6	0.4
CC(C)c1nc(N2CCN(C(=O)c3ccco3)CC2)c2c3c(sc2n1)CCCC3	35.1	89.4*	14.6	29.9	-0.2
CCC(C)(C)n1nnnc1C(c1ccncc1)N1CCN(c2cccc(OC)c2)CC1 (stereo unspecified)	11.6	22.2	16.6	28.2	-0.6
Cc1cc(C=O)c2c(c1)C=CC1(Oc3ccccc3C(=O)N1C)O2 (stereo unspecified)	18.9	-5.8	36.9	-9.3	-0.2
CCc1ccc(CN2CCCC(CNC(=O)c3cccc(OC)c3OC)C2)cc1 (stereo unspecified)	9.8	2.9	-3.5	61.3*	-0.7
Cc1ccc(NC(=O)c2cccc3ccccc23)cc1	30.6	-22.2	13.4	-31.6	1.7
COc1ccc(C(=O)C/C(=C\C(=O)c2ccc(C)cc2)c2ccccc2)cc1	23.9	-3.0	-0.7	63.8*	-0.8
CCCc1ccc(C(=O)NNC(=O)c2ccc(Br)cc2)cc1	-5.2	16.1	-6.1	-3.7	1.4
COc1cc(-c2nc3ccc(C)cn3c2NCc2ccccc2)ccc1SC1CCCCC1	-5.7	3.9	-3.6	42.3	0.2
